In ChEMBL document CHEMBL4765405, “Design, synthesis and biological activities of novel pleuromutilin derivatives with a substituted triazole moiety as potent antibacterial agents” (Eur J Med Chem, 2020) one finds MBC, MIC and Ratio data, which are given here for seven molecules.

Common to all, as to type: functional
Assay [1] deals with Escherichia coli. Kind of assay: Bactericidal activity against Escherichia coli ATCC 25922 preincubated 16 to 20 hrs followed by subculturing and measured after over night. In outline:
(§1)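 MBC by CLSI broth microdilution on the same strain panel: S. aureus ATCC 43300, ATCC 29213, clinical isolates AD3 and 144, E. coli ATCC 25922; ATCC 43300 served as QC strain.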

Assay [2] relates to Staphylococcus aureus. Kind of assay: Antibacterial activity against methicillin-resistant Staphylococcus aureus ATCC 43300 after 24 hrs by CLSI based broth micro dilution method. Summed up: (§2)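 Broth microdilution run per CLSI. MRSA ATCC 43300 served as the QC strain, with the CLSI QC range as reference. S. aureus AD3 and 144 are clinical isolates from Guangdong Province. Pleuromutilin and tiamulin were run as reference drugs.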

The test system of assay [3] is Staphylococcus aureus. Put plainly: Antibacterial activity against Staphylococcus aureus AD3 after 24 hrs by CLSI based broth micro dilution method. In outline: (§3)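 CLSI broth microdilution MIC against S. aureus ATCC 43300 (MRSA), ATCC 29213, clinical isolates AD3 and 144 (Guangdong Province), and E. coli ATCC 25922; ATCC 43300 served as QC strain, with the CLSI quality control range as reference.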

Assay [4] concerns Staphylococcus aureus. Kind of assay: Bactericidal activity against Staphylococcus aureus 144 preincubated 16 to 20 hrs followed by subculturing and measured after over night. In outline: as §1
For assay [5], the system named is Staphylococcus aureus. Kind of assay: Antibacterial activity against Staphylococcus aureus ATCC 29213 after 24 hrs by CLSI based broth micro dilution method. Summed up:
as §2

Assay [6] can be described thus: Ratio of MBC for bactericidal activity against methicillin-resistant Staphylococcus aureus ATCC 43300 to MIC for antibacterial activity against methicillin-resistant Staphylococcus aureus ATCC 4330.
Assay [7] deals with Staphylococcus aureus. Put plainly: Bactericidal activity against methicillin-resistant Staphylococcus aureus ATCC 43300 preincubated 16 to 20 hrs followed by subculturing and measured after over night. Summed up:
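MBC determined by the CLSI broth microdilution method against MRSA ATCC 43300, with ATCC 43300 also serving as the QC strain. Pleuromutilin and tiamulin were reference drugs.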

Assay [8] deals with Staphylococcus aureus. Kind of assay: Bactericidal activity against Staphylococcus aureus AD3 preincubated 16 to 20 hrs followed by subculturing and measured after over night. Summed up:
as §1

In assay [9] the test system is Escherichia coli. Kind of assay: Antibacterial activity against Escherichia coli ATCC 25922 after 24 hrs by CLSI based broth micro dilution method. In outline: as §3
Assay [10] concerns Staphylococcus aureus. Kind of assay: Bactericidal activity against Staphylococcus aureus ATCC 29213 preincubated 16 to 20 hrs followed by subculturing and measured after over night. Summed up:
as §1

The test system of assay [11] is Staphylococcus aureus. Put plainly: Antibacterial activity against Staphylococcus aureus 144 after 24 hrs by CLSI based broth micro dilution method. In outline: as §2

The structures appear in SMILES notation. ≈ marks a conversion by molar mass, not a printed value.

Consider `C=C[C@]1(C)C[C@@H](OC(=O)CSc2ccccc2NC(=O)Cn2cc(CN3CCCCC3)nn2)[C@]2(C)[C@H](C)CC[C@]3(CCC(=O)[C@H]32)[C@@H](C)[C@@H]1O`, for which the MBC in assay [1] is greater than 32 µg/mL; in assay [4], 1 µg/mL (≈ 1.45 µM); in assay [7], 2 µg/mL (≈ 2.89 µM); in [8], 0.5 µg/mL (≈ 0.723 µM); in assay [10], 0.5 µg/mL (≈ 0.723 µM). The MIC is 0.5 µg/mL (≈ 0.723 µM) in assay [2]; 0.5 µg/mL (≈ 0.723 µM) in assay [3]; 0.5 µg/mL (≈ 0.723 µM) in assay [5]; greater than 32 µg/mL in assay [9]; 1 µg/mL (≈ 1.45 µM) in assay [11]. In addition, the Ratio in [6] worked out at 1.

For `C=C[C@]1(C)C[C@@H](OC(=O)CSc2ccccc2NC(=O)Cn2cc(CN3CCN(c4ccc(OC)cc4)CC3)nn2)[C@]2(C)[C@H](C)CC[C@]3(CCC(=O)[C@H]32)[C@@H](C)[C@@H]1O`, the MBC in [1] is greater than 32 µg/mL; in assay [4], 2 µg/mL (≈ 2.5 µM); in assay [7], 1 µg/mL (≈ 1.25 µM); in [8], 1 µg/mL (≈ 1.25 µM); in assay [10], 0.5 µg/mL (≈ 0.626 µM). The MIC in [2] was 1 µg/mL (≈ 1.25 µM); in assay [3], 1 µg/mL (≈ 1.25 µM); in assay [5] it was 0.5 µg/mL (≈ 0.626 µM); in assay [9], greater than 32 µg/mL; in assay [11], 1 µg/mL (≈ 1.25 µM). The Ratio in [6] is 1.

For the molecule `C=C[C@]1(C)C[C@@H](OC(=O)CSc2ccccc2NC(=O)Cn2cc(CN3CCN(c4cccc(F)c4)CC3)nn2)[C@]2(C)[C@H](C)CC[C@]3(CCC(=O)[C@H]32)[C@@H](C)[C@@H]1O`, the MBC is greater than 32 µg/mL in [1]; 2 µg/mL (≈ 2.54 µM) in assay [4]; 2 µg/mL (≈ 2.54 µM) in assay [7]; 1 µg/mL (≈ 1.27 µM) in assay [8]; 0.5 µg/mL (≈ 0.635 µM) in [10]. Moreover, the MIC in assay [2] was 1 µg/mL (≈ 1.27 µM); in assay [3], 0.5 µg/mL (≈ 0.635 µM); in [5] it was 0.5 µg/mL (≈ 0.635 µM); in [9] it was greater than 32 µg/mL; in assay [11] it was 1 µg/mL (≈ 1.27 µM). In assay [6], the Ratio came out at 1.

On to `C=C[C@]1(C)C[C@@H](OC(=O)CSc2ccccc2NC(=O)Cn2cc(CN3CCN(c4ccccc4O)CC3)nn2)[C@]2(C)[C@H](C)CC[C@]3(CCC(=O)[C@H]32)[C@@H](C)[C@@H]1O`, for which the MBC in assay [1] was greater than 32 µg/mL; in [4], 2 µg/mL (≈ 2.55 µM); in assay [7], 1 µg/mL (≈ 1.27 µM); in assay [8], 2 µg/mL (≈ 2.55 µM); in [10], 1 µg/mL (≈ 1.27 µM). Also, the MIC in assay [2] is 0.5 µg/mL (≈ 0.637 µM); in assay [3], 1 µg/mL (≈ 1.27 µM); in [5], 1 µg/mL (≈ 1.27 µM); in [9] it was greater than 32 µg/mL; in assay [11] it was 1 µg/mL (≈ 1.27 µM). The Ratio in assay [6] turned out to be 1.

Regarding `C=C[C@]1(C)C[C@@H](OC(=O)CSc2ccccc2NC(=O)Cn2cc(CN3CCN(c4ccccc4C)CC3)nn2)[C@]2(C)[C@H](C)CC[C@]3(CCC(=O)[C@H]32)[C@@H](C)[C@@H]1O`, the MBC is greater than 32 µg/mL in [1]; 4 µg/mL (≈ 5.11 µM) in assay [4]; 1 µg/mL (≈ 1.28 µM) in assay [7]; 4 µg/mL (≈ 5.11 µM) in assay [8]; 2 µg/mL (≈ 2.55 µM) in [10]. The MIC in assay [2] is 1 µg/mL (≈ 1.28 µM); in [3] it was 2 µg/mL (≈ 2.55 µM); in assay [5], 1 µg/mL (≈ 1.28 µM); in [9], greater than 32 µg/mL; in assay [11], 1 µg/mL (≈ 1.28 µM). Also, in assay [6], the Ratio is listed as 1.

On to `C=C[C@]1(C)C[C@@H](OC(=O)CSc2ccccc2NC(=O)Cn2cc(CN3CCN(c4ccccc4[N+](=O)[O-])CC3)nn2)[C@]2(C)[C@H](C)CC[C@]3(CCC(=O)[C@H]32)[C@@H](C)[C@@H]1O`, for which the minimal bactericidal concentration (MBC) in assay [1] is greater than 32 µg/mL; in assay [4] it was 2 µg/mL (≈ 2.46 µM); in assay [7], 1 µg/mL (≈ 1.23 µM); in [8], 1 µg/mL (≈ 1.23 µM); in assay [10], 0.25 µg/mL (≈ 0.307 µM). For the same molecule, the MIC is 0.5 µg/mL (≈ 0.614 µM) in assay [2]; 0.5 µg/mL (≈ 0.614 µM) in assay [3]; 0.25 µg/mL (≈ 0.307 µM) in assay [5]; greater than 32 µg/mL in assay [9]; 0.5 µg/mL (≈ 0.614 µM) in [11]. Further, the Ratio in [6] was determined as 1.

In the case of `C=C[C@]1(C)C[C@@H](OC(=O)CSc2ccccc2NC(=O)Cn2cc(CN3CCC(O)CC3)nn2)[C@]2(C)[C@H](C)CC[C@]3(CCC(=O)[C@H]32)[C@@H](C)[C@@H]1O`, the MBC was greater than 32 µg/mL in [1]; 2 µg/mL (≈ 2.83 µM) in assay [4]; 2 µg/mL (≈ 2.83 µM) in [7]; 1 µg/mL (≈ 1.41 µM) in assay [8]; 1 µg/mL (≈ 1.41 µM) in assay [10]. Moreover, the MIC in assay [2] was 1 µg/mL (≈ 1.41 µM); in assay [3], 1 µg/mL (≈ 1.41 µM); in assay [5] it was 1 µg/mL (≈ 1.41 µM); in [9], greater than 32 µg/mL; in assay [11] it was 1 µg/mL (≈ 1.41 µM). In addition, the Ratio in assay [6] is listed as 1.
